Series [1] is classed as in vivo, human. The conditions noted are these: M12. The method in brief:
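Urine collected predose (≤60 min before dosing) and over 0‒8, 8‒24, 24‒48 and 48‒72 h postdose. M12 measured by achiral LC-MS/MS (LLOQ 5 ng/mL). Excreted amount = urine concentration × interval urine volume. Renal clearance = cumulative 72-h urinary M12 divided by plasma AUC0–72. Summarised descriptively by group.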

For series [2] the following is noted: cited from earlier work.
Series [3] is classed as in vivo, human. The settings on record: for AUC0–∞ ratio of geometric means (90%CI) / Cmax ratio of geometric means (90%CI) / CL/F ratio of geometric means (90%CI) / Vz/F ratio of geometric means (90%CI): ANOVA; for Tmax median difference (90%CI): Hodges-Lehmann estimate; for t1/2 geometric mean difference: severely renal impaired vs healthy matched.
The conditions of series [4]: cited from earlier work. This is another data set of the same source.
For series [5] the following is noted: moderate and severe hepatic impairment; cited from earlier work.
Series [6] in a line: Safety monitoring. Format: in vivo, human. The settings on record: for subjects reporting AEs: single oral 30 mg. The method in brief:
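Subjects were confined from the evening before dosing through the PK sampling period. Monitoring ran throughout the study and covered adverse events, complete physical examinations, vital signs, 12-lead ECGs, clinical laboratory safety tests and prior and concomitant medications. Follow-up safety visit 11‒18 days after dosing.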

The conditions of series [7]: population pharmacokinetic model built in a phase 3 study; cited from earlier work.
For series [8] the following is noted: cited from earlier work. The source holds these as a separate data set.
Setting [9] is: M12, mild renal impaired/healthy matched.
[10] abbreviates: M12, moderate renal impaired/healthy matched.
Where [11] appears, read: M12, severe renal impaired/healthy matched.
[12] abbreviates: M12, subjects with mild renal impairment.
The mark [13] stands for this setting: M12, subjects with moderate renal impairment.
Where [14] appears, read: M12, subjects with severe renal impairment.
The mark [15] stands for this setting: healthy subjects, single oral dose.
Where [16] appears, read: apremilast, mild renal impaired/healthy matched.
The mark [17] stands for this setting: apremilast, moderate renal impaired/healthy matched.
[18] abbreviates: apremilast, moderate renal impairment group.
Where [19] appears, read: apremilast, severe renal impaired/healthy matched.
The mark [20] stands for this setting: apremilast, severe renal impairment vs healthy matched.
[21] abbreviates: apremilast, subjects with severe renal impairment.

Read-outs that look alike come from different tables or passages of the source. Marks after values point to notes of the source that are not given here.

On to `CCOc1cc([C@@H](CS(C)(=O)=O)N2C(=O)c3cccc(NC(C)=O)c3C2=O)ccc1O[C@@H]1O[C@H](C(=O)O)[C@@H](O)[C@H](O)[C@H]1O` [M12, O‐desmethyl apremilast glucuronide], for which the “geometric mean renal clearance” value in series [1] (healthy subjects matched with subjects with mild renal impairment) was found to be 3.67 L/h; in series [1] (healthy subjects matched with subjects with moderate renal impairment) it was 3.02 L/h; in series [1] (subjects with mild renal impairment, urine 0-72 h / plasma AUC 0-72 h), 2.35 L/h; in series [1] (subjects with moderate renal impairment) it was 1.84 L/h. For the same compound, the renal clearance decreased entry in series [1] (subjects with mild or moderate renal impairment) was “≈ 40%”. Further, the “share of the circulating radioactivity” value in series [2] (after a single oral dose of [14C]apremilast) was 39%. The “AUC0–∞ ratio of geometric means (90%CI)” value was 129.6 (99.5–168.8) % in series [3] (setting [9]), 161.4 (122.8–212.3) % in series [3] (setting [10]) and 291.7 (204.3–416.4) % in series [3] (setting [11]). Moreover, the “Cmax ratio of geometric means (90%CI)” value in series [3] (setting [9]) is given as 130.8 (91.7–186.6) %; in series [3] (setting [10]) it was 116.9 (81.9–166.8) %; in series [3] (setting [11]) it was 142.9 (106.3–192.1) %. In series [3] (M12, severe renal impaired vs healthy matched), the “Tmax median difference (90%CI)” value is 6.25 (2.975–11.0) h. Further, the “t1/2 geometric mean difference” value in series [3] (M12) is recorded as 10.498 ^d (NC) h. For the same compound, the “AUC0–∞ higher than in healthy matched subjects” value in series [3] (setting [12]) was determined as 29.6%; in series [3] (setting [13]), 61.4%. Moreover, the entries for the “Cmax higher than in healthy matched subjects” value in series [3] (setting [12]) and in series [3] (setting [13]) were 30.8% and 16.9%, respectively. Also, in series [3] (M12, subjects with renal impairment (severe study), P ≤ .05), the “Tmax delayed compared with healthy matched subjects” value is “≈ 6.25 hours”. Besides, the “increase in AUC0–∞ vs healthy matched subjects” value in series [3] (setting [14]) is 191.7%. Moreover, the “increase in Cmax vs healthy matched subjects” value in series [3] (setting [14]) stood at 42.9%. Moreover, in series [4], the pharmacological activity result was “pharmacologically inactive”.
With `CCOc1cc([C@@H](CS(C)(=O)=O)N2C(=O)c3cccc(NC(C)=O)c3C2=O)ccc1OC` [apremilast], in series [5], the “effect of hepatic impairment on pharmacokinetic profile” value is “largely unaffected”. In addition, in series [6] (both studies), the “deaths or AEs leading to discontinuation” value is “No deaths or AEs leading to discontinuation occurred”. In addition, in series [6] (both studies, single oral 30-mg dose), the overall safety finding entry is listed as “no unexpected AEs or safety signals”. Moreover, the “subjects with AEs considered possibly related to study medication or procedures” value was 2 in series [6] (healthy matched group of severe study) and 3 in series [6] (severe renal impairment group). Also, the “subjects reporting AEs” value amounted to 2 in series [6] (healthy matched group of severe study (n = 8)); 5 in series [6] (healthy matched groups of mild and moderate study (n = 16)); 2 in series [6] (mild renal impairment group (n = 8)); 2 in series [6] (moderate renal impairment group (n = 8)); 4 in series [6] (severe renal impairment group (n = 8)). In addition, the “subjects with AEs suspected to be related to study medication or procedures” value was found to be 3 in series [6] (healthy matched groups of mild and moderate study); 2 in series [6] (mild renal impairment group); 1 in series [6] (moderate renal impairment group). In addition, the absolute bioavailability result in series [2] (setting [15]) was “≈ 73%”. In series [2] (setting [15]), the “given dose excreted in urine unchanged” value is listed as “≈ 3%”. Further, the “Tmax median difference (90%CI)” value was 0.0 (‐1.00 to 1.00) P > .9999 h in series [3] (apremilast, mild renal impaired vs healthy matched); 1.0 (‐0.50 to 2.50) P = .25 h in series [3] (apremilast, moderate renal impaired vs healthy matched); 0.00 (‐1.5 to 1.5) P > .9999 h in series [3] (apremilast, severe renal impaired vs healthy matched). For the same compound, the “AUC0–∞ ratio of geometric means (90%CI)” value in series [3] (setting [16]) is given as 85.9 (65.8–112.0) %; in series [3] (setting [17]) it was 122.1 (93.6–159.3) %; in series [3] (setting [19]), 188.5 (132.5–268.0) %. For the same compound, the “CL/F ratio of geometric means (90%CI)” value in series [3] (setting [16]) is 116.5 (89.3–151.9) %; in series [3] (setting [17]) it was 81.9 (62.8–106.8) %; in series [3] (setting [19]) it was 53.10 (37.3–75.4) %. Also, the “Cmax ratio of geometric means (90%CI)” value is 106.2 (84.7–133.1) % in series [3] (setting [16]), 87.5 (69.8–109.7) % in series [3] (setting [17]) and 141.6 (102.9–194.8) % in series [3] (setting [19]). Moreover, the “Vz/F ratio of geometric means (90%CI)” value in series [3] (setting [16]) was 120.4 (92.2–157.2) %; in series [3] (setting [17]), 103.2 (79.0–134.8) %. Moreover, in series [3] (setting [18]), the “AUC0–∞ higher relative to healthy matched subjects” value was “≈ 22%”. The “Cmax lower relative to healthy matched subjects” value in series [3] (setting [18]) is “≈ 13%”. The “Vz/F ratio of geometric means” value in series [3] (apremilast, severe renal impaired/healthy matched, 90%CI not calculated) was 67.35 (NC) %. In addition, the VZ/F decreased in series [3] (setting [20]) is listed as around 32.7%. The t1/2 prolonged result in series [3] (setting [20]) is listed as “≈ 27%”. For the same compound, the “t1/2 geometric mean difference” value in series [3] (apremilast) was 2.485 ^d (NC) h. Also, the “AUC0–∞ higher compared with healthy matched subjects” value in series [3] (setting [21]) is 88.5% and ≈ 89%. Besides, in series [3] (setting [21]), the “Cmax higher compared with healthy matched subjects” value turned out to be 41.6%. Moreover, in series [3] (setting [21]), the “apparent clearance relative to that of healthy matched subjects” value is recorded as “≈ 53%”. In addition, the “disease effect of PsA: slower clearance” value in series [7] was “≈ 36%”.
Regarding `CCOc1cc(CC(=O)N[C@@H](CC(C)C)c2ccccc2N2CCCCC2)ccc1C(=O)O` [repaglinide], the “fraction of unchanged drug excreted through urine (fe)” value in series [8] (healthy volunteers) is below 0.1%. The mean half-life increase in series [8] (subjects with severe renal impairment, after 1 week of treatment) was around 4 fold.

The values are drawn from article PMC5132082 (Clinical Pharmacology in Drug Development, 2016).
